Laboratory results from ChEMBL document CHEMBL1125798, “Synthesis and biological activity of a series of diaryl-substituted alpha-cyano-beta-hydroxypropenamides, a new class of anthelmintic agents” (1991).

Columns and labels:
Assay type in all cases: functional
Rodentolepis nana [1] = test: The compound was tested for anthelmintic activity against mice, infected with parasite Hymenolepis nana at a dose of 250(ppm in feed)
Outline: (§1)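 Compound was given in feed ad libitum from 24 h postinfection for 18 days, four mice per group. On day 19, N. dubius were counted in the duodenum and H. nana in the ileum. Result is % reduction of mean worm burden vs untreated control; ≤25% was recorded as 0.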

Rodentolepis nana [2] = test: Anthelmintic activity against mice infected with parasite Hymenolepis nana at a dose of 125 ppm (in feed); outline: as §1
[3] = test system: Heligmosomoides polygyrus; test: Anthelmintic activity against mice, infected with parasite Nematospiroides dubius, at a dose of 125 (ppm in feed); outline: as §1
[4] = test system: Heligmosomoides polygyrus; test: Anthelmintic activity against mice, infected with parasite Nematospiroides dubius, at a dose of 250(ppm in feed); outline: as §1
Rodentolepis nana [5] = test: The compound was tested for anthelmintic activity against mice, infected with parasite Hymenolepis nana at a dose of 125(ppm in feed); outline: as §1
Rodentolepis nana [6] = test: The compound was tested for anthelmintic activity against mice, infected with parasite Hymenolepis nana at a dose of 62(ppm in feed); outline: as §1
[7] = test system: Heligmosomoides polygyrus; test: Anthelmintic activity against mice, infected with parasite Nematospiroides dubius, at a dose of 125(ppm in feed); outline: as §1
[8] = test system: Heligmosomoides polygyrus; test: Anthelmintic activity against mice, infected with parasite Nematospiroides dubius, at a dose of 62(ppm in feed); outline: as §1
Ovis aries [9] = test: Anthelmintic activity against sheep, infected with Haemonchus contortus, at a dose of 30 mg/kg.
Outline: (§2)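 Merino ewes and wethers (12-15 months, 25-35 kg) received L3 intraruminally on day 0. Susceptible strains: H. contortus 6000, O. circumcincta 8000, T. colubriformis 8000. Benzimidazole-resistant strains: 8000, 9000, 9000. Animals were allocated by day-27 fecal egg count (n = 4-7) and given a single intraruminal dose in 0.5% carboxymethylcellulose saline. Adult worms in abomasum and small intestine were counted on day 35. Result is mean % reduction vs untreated controls.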

Ovis aries [10] = test: Anthelmintic activity against sheep, infected with Ostertagia circumcincta, at a dose of 30 mg/kg.; outline: as §2
Ovis aries [11] = test: Anthelmintic activity against sheep, infected with Trichostrongylus colubriformis, at a dose of 30 mg/kg.; outline: as §2
Rodentolepis nana [12] = test: Anthelmintic activity against mice infected with parasite Hymenolepis nana at a dose of 62(ppm in feed).; outline: as §1
Rodentolepis nana [13] = test: The compound was tested for anthelmintic activity against mice, infected with parasite Hymenolepis nana at a dose of 500(ppm in feed); outline: as §1
[14] = test system: Heligmosomoides polygyrus; test: Anthelmintic activity against mice, infected with parasite Nematospiroides dubius, at a dose of 500(ppm in feed); outline: as §1
[15] = test system: Heligmosomoides polygyrus; test: Anthelmintic activity against mice, infected with parasite Nematospiroides dubius, at a dose of 250 pm in feed); outline: as §1
[16] = test system: Heligmosomoides polygyrus; test: Anthelmintic activity against mice infected with parasite Nematospiroides dubius, at a dose of 62(ppm in feed).; outline: as §1
Rodentolepis nana [17] = test: The compound was tested for anthelmintic activity against mice, infected with parasite Hymenolepis nana at a dose of 1000(ppm in feed); outline: as §1
[18] = test system: Heligmosomoides polygyrus; test: Anthelmintic activity against mice, infected with parasite Nematospiroides dubius, at a dose of 1000(ppm in feed); outline: as §1
Rodentolepis nana [19] = test: The compound was tested for anthelmintic activity against mice, infected with parasite Hymenolepis nana at a dose of 31(ppm in feed); outline: as §1
[20] = test system: Heligmosomoides polygyrus; test: Anthelmintic activity against mice, infected with parasite Nematospiroides dubius, at a dose of 31(ppm in feed); outline: as §1
Rodentolepis nana [21] = test: The compound was tested for anthelmintic activity against mice, infected with parasite Hymenolepis nana at a dose of 875(ppm in feed); outline: as §1
[22] = test system: Heligmosomoides polygyrus; test: Anthelmintic activity against mice, infected with parasite Nematospiroides dubius, at a dose of 875(ppm in feed); outline: as §1
Ascaris suum [23] = test: Effect on incorporation of [32Pi] by isolated Ascaris suum mitochondria at a concentration of 0 uM
Outline: (§3)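 Body-wall muscle mitochondria from adult A. suum (4-5 mg protein) were preincubated for 5 min at 30 °C, pH 7.4, with inhibitor in 170 mM mannitol, 50 mM sucrose, 10 mM 32Pi-phosphate, 1 mM MgCl2, 0.4 mM ADP and 0.1 unit hexokinase. Reaction was started with 10 mM malate and stopped after 15 min with perchloric acid. 32P-organic phosphate and succinate were measured in extracts; duplicate runs.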

Ascaris suum [24] = test: Effect on incorporation of [32Pi] by isolated Ascaris suum mitochondria at a concentration of 10 uM; outline: as §3
Ascaris suum [25] = test: Effect on incorporation of [32Pi] by isolated Ascaris suum mitochondria at a concentration of 25 uM; outline: as §3
Ascaris suum [26] = test: Effect on incorporation of [32Pi] by isolated Ascaris suum mitochondria at a concentration of 3 uM; outline: as §3
Ascaris suum [27] = test: Effect on incorporation of [32Pi] by isolated Ascaris suum mitochondria at a concentration of 50 uM.; outline: as §3
Ascaris suum [28] = test: Effect on succinate formation by isolated Ascaris suum mitochondria at a concentration of 0 uM; outline: as §3
Ascaris suum [29] = test: Effect on succinate formation by isolated Ascaris suum mitochondria at a concentration of 10 uM; outline: as §3
Ascaris suum [30] = test: Effect on succinate formation by isolated Ascaris suum mitochondria at a concentration of 25 uM; outline: as §3
Ascaris suum [31] = test: Effect on succinate formation by isolated Ascaris suum mitochondria at a concentration of 3 uM; outline: as §3
Ascaris suum [32] = test: Effect on succinate formation by isolated Ascaris suum mitochondria at a concentration of 50 uM; outline: as §3
Ovis aries [33] = test: Anthelmintic activity against sheep, infected with Haemonchus contortus, at a dose of 20 mg/kg.; outline: as §2
Ovis aries [34] = test: Anthelmintic activity against sheep, infected with Ostertagia circumcincta, at a dose of 20 mg/kg.; outline: as §2
Ovis aries [35] = test: Anthelmintic activity against sheep, infected with Trichostrongylus colubriformis, at a dose of 20 mg/kg.; outline: as §2
Rodentolepis nana [36] = test: The compound was tested for anthelmintic activity against mice, infected with parasite Hymenolepis nana at a dose of 31 p.p.m. in feed; outline: as §1
Rodentolepis nana [37] = test: The compound was tested for anthelmintic activity against mice, infected with parasite Hymenolepis nana at a dose of 125 p.p.m. in feed; outline: as §1
[38] = test system: Heligmosomoides polygyrus; test: Anthelmintic activity against mice, infected with parasite Nematospiroides dubius, at a dose of 125 ppm in feed; outline: as §1
[39] = test system: Heligmosomoides polygyrus; test: Anthelmintic activity against mice, infected with parasite Nematospiroides dubius, at a dose of 31 p.p.m. in feed; outline: as §1

| SMILES | Reduction (Rodentolepis nana [1]) [%] | Reduction (Rodentolepis nana [2]) [%] | Reduction [3] [%] | Reduction (Ovis aries [9]) [%] | Reduction (Ovis aries [10]) [%] | Reduction (Ovis aries [11]) [%] | Reduction (Rodentolepis nana [12]) [%] | Reduction [16] [%] | other results |
| --- | --- | --- | --- | --- | --- | --- | --- | --- | --- |
| N#C/C(C(=O)c1ccc(C(F)(F)F)cc1)=C(/S)Nc1ccc(C(F)(F)F)cc1 | 90 | 0 | 0 | – | – | – | – | – | Reduction [4]: 100% |
| N#C/C(C(=O)Nc1ccc(C(F)(F)F)cc1)=C(/O)c1ccc(Br)cc1 | – | – | – | – | – | – | – | – | Reduction (Rodentolepis nana [5]): 100%; Reduction (Rodentolepis nana [6]): 92%; Reduction [7]: 99%; Reduction [8]: 45% |
| N#C/C(C(=O)Nc1ccc(C(F)(F)F)cc1)=C(/O)Cc1ccc(C(F)(F)F)cc1 | 0 | 0 | 35 | 78 | 0 | 0 | – | – | Reduction [4]: 90% |
| N#C/C(C(=O)Nc1ccc(C(F)(F)F)cc1)=C(O)\C=C\c1ccc(C(F)(F)F)cc1 | 0 | – | – | – | – | – | – | – | Reduction [4]: 48% |
| N#C/C(C(=O)Nc1ccc(F)cc1)=C(/O)c1ccc(C(F)(F)F)cc1 | – | 0 | 100 | – | – | – | 0 | – | Reduction [8]: 0% |
| N#C/C(C(=O)Nc1ccc(Oc2ccc(Cl)cc2)c(Cl)c1)=C(/O)c1ccc(C(F)(F)F)cc1 | – | 0 | 0 | 0 | 0 | 0 | – | – | Reduction (Rodentolepis nana [13]): 83%; Reduction [14]: 100% |
| N#C/C(C(=O)Nc1ccc([N+](=O)[O-])cc1)=C(/O)c1ccc(C(F)(F)F)cc1 | 100 | 0 | 50 | – | – | – | – | – | Reduction [15]: 100% |
| N#C/C(C(=O)Nc1ccc(Sc2ccc(Cl)cc2)cc1)=C(/O)c1ccc(C(F)(F)F)cc1 | 33 | 0 | 0 | – | – | – | – | – | Reduction [4]: 94% |
| N#C/C(C(=O)Nc1ccc(Cl)c(Cl)c1)=C(/O)c1ccc(C(F)(F)F)cc1 | – | 93 | 100 | – | – | – | 0 | 0 | – |
| N#C/C(C(=O)Nc1ccc(Cl)c(Cl)c1)=C(/O)c1ccc(Cl)c(Cl)c1 | – | 0 | 0 | 100 | 0 | 0 | – | – | – |
| N#C/C(C(=O)Nc1ccc(C#N)cc1)=C(/O)c1ccc(C(F)(F)F)cc1 | – | 100 | 100 | 87 | 7 | 26 | 0 | 43 | – |
| N#C/C(C(=O)Nc1ccccc1)=C(/O)c1ccccc1 | – | – | – | – | – | – | – | – | Reduction (Rodentolepis nana [17]): 0%; Reduction [18]: 0% |
| N#C/C(C(=O)Nc1ccccc1)=C(/O)c1ccc(C(F)(F)F)cc1 | – | – | – | – | – | – | – | – | Reduction (Rodentolepis nana [13]): 100%; Reduction [14]: 32% |
| N#C/C(C(=O)Nc1ccc(Sc2ccccc2)cc1)=C(/O)c1ccc(C(F)(F)F)cc1 | 0 | – | – | – | – | – | – | – | Reduction [4]: 0% |
| N#C/C(C(=O)Nc1ccc(C(F)(F)F)cc1)=C(/O)c1cc(Cl)cc(Cl)c1 | – | 100 | 100 | 100 | 0 | 0 | 0 | 0 | – |
| N#C/C(C(=O)Nc1ccc(OC(F)(F)F)cc1)=C(/O)c1ccc(OC(F)(F)F)cc1 | – | – | – | – | – | – | 56 | 100 | Reduction (Rodentolepis nana [19]): 0%; Reduction [20]: 39% |
| N#C/C(C(=O)Nc1ccc(C(F)(F)F)cc1)=C(/O)c1ccccc1 | – | – | – | – | – | – | – | – | Reduction (Rodentolepis nana [21]): 0%; Reduction [22]: 0% |
| N#C/C(C(=O)Nc1ccc(C(F)(F)F)cc1)=C(/O)c1ccc(C(F)(F)F)cc1 | – | – | – | 100 | 0 | 0 | 0 | 100 | EC (Ascaris suum [23]): 0.39 uM 15min-1 mg-1; EC (Ascaris suum [24]): 0.28 uM 15min-1 mg-1; EC (Ascaris suum [25]): 0.15 uM 15min-1 mg-1; EC (Ascaris suum [26]): 0.35 uM 15min-1 mg-1; EC (Ascaris suum [27]): 0.05 uM 15min-1 mg-1; EC (Ascaris suum [28]): 0.48 uM 15min-1 mg-1; EC (Ascaris suum [29]): 0.75 uM 15min-1 mg-1; EC (Ascaris suum [30]): 0.86 uM 15min-1 mg-1; EC (Ascaris suum [31]): 0.63 uM 15min-1 mg-1; EC (Ascaris suum [32]): 1.17 uM 15min-1 mg-1; Reduction (Rodentolepis nana [19]): 0%; Reduction [20]: 76%; Reduction (Ovis aries [33]): 100%; Reduction (Ovis aries [34]): 66%; Reduction (Ovis aries [35]): 0% |
| Cc1cc([N+](=O)[O-])ccc1NC(=O)/C(C#N)=C(\O)c1ccc(C(F)(F)F)cc1 | – | 99 | 97 | 0 | 0 | 0 | 0 | 35 | – |
| COC(=O)Nc1nc2cc([S+]([O-])c3ccccc3)ccc2[nH]1 (configuration not stated) [OXFENDAZOLE] | – | – | – | – | – | – | – | – | Reduction (Rodentolepis nana [36]): 0%; Reduction (Rodentolepis nana [37]): 100%; Reduction [38]: 100%; Reduction [39]: 100% |
